# This is a sample that favours compounds with a hit; in the whole collection about 0.81% have one here.
# PKD1 kinase inh: PKD1 (human) kinase inhibition; PKD1 kinase fluorescence polarization assay; inhibition, % (concentration not given with the values); 200,000 tested, 0.056% active; AID 797; in the data active = inhibition above about 50%
# HMGR II inh: inhibitors of class II HMG-CoA reductase from Enterococcus faecalis | purified E. faecalis HMGR, NADPH absorbance 340 nm kinetic | inhibition, % at 10 µM | 190,000 tested, 0.41% active;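 active = inhibition above a set limit, the median over all tested compounds plus 3 SD, cut at about 9.5% in these data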;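 note: enzyme runs in reverse so mevalonate oxidation gives rising NADPH absorbance; 0% = complete reaction with DMSO and 100% = background rate lacking mevalonate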
# Rad51 HR inh: blocks human Rad51 in homologous recombination | Q06609 | hRad51 DNA strand exchange, fluorescence dequenching | inhibition, % at 10 µM | 200,000 tested, 0.085% active;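 active = inhibition above 40% at the single screening dose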;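 note: 0% = DMSO control wells and 100% = blanks with heterologous ssDNA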
# Target sequence (Q06609 whole entry, looked up): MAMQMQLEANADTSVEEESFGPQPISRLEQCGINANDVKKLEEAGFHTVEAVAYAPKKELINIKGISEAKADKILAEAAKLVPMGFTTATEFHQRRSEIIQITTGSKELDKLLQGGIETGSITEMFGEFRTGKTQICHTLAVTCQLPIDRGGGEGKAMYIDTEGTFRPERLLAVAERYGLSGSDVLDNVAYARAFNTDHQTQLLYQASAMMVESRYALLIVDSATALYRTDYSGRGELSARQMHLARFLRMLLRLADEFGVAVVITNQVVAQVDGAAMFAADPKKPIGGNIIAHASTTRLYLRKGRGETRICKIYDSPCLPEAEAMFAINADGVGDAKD
#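 Test system: preformed human Rad51 ssDNA filaments. Compound dosing: single dose, 10 µM final compound. Incubation: filaments 15 min 37 °C, then compound 30 min. Technique: FRET fluorescence dequenching, excitation 485 nm, emission 520 nm. Read-out basis: percent inhibition from fluorescence, normalised to plate control and blank means. Benchmarks: plate controls and plate blanks.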
# Pf gametocyte: inhibitors of late stage P. falciparum gametocyte viability; P. falciparum stage V gametocytes, ATP luminescence, 24 h; inhibition, % at 10.9 µM; 150,000 tested, 0.065% active;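 active = inhibition above the mean plus 3 SD of compounds within the control limits, set per campaign, cut at about 38% in these data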;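 note: 0% = DMSO wells and 100% = medium only without gametocytes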
# m-calpain inh: inhibitors of pig calpain II. purified calpain II, fluorogenic peptide substrate, 30 min. inhibition, % at 16 µM. 220,000 tested, 0.37% active. AID 1236;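 active = inhibition above about 50%, limit read from the data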
# DTT redox prof: compounds producing H2O2 with reducing agent – biochemical, NIH compound library profiling, artefact control for MLSCN library redox annotation, primary screen. DTT-dependent redox cycling H2O2, phenol red/HRP absorbance; 100% = 100 µM peroxide control, 0% = buffer. activation, % at 10 µM. 200,000 tested, 0.03% active. AID 878;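 active = activation of at least 50% relative to the plate's high and low controls in the primary single-dose screen; inactive = activation below 50%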;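 note: compound incubated with DTT at 0.8 mM final as the reducing agent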
# * marks the source's active call; other numbers are inactive results; nt = not tested or not shown.
SMILES,PKD1 kinase inh,HMGR II inh,Rad51 HR inh,Pf gametocyte,m-calpain inh,DTT redox prof
CCOC(=O)C1C2C=CC(CC2)N1c1ccccc1 (stereo unspecified),nt,nt,9,nt,nt,nt
CCOc1ccc(OCC)c(NC(=O)C2CCN(c3ncccn3)CC2)c1,-11,1,42*,-12,8,3
CS(=O)(=O)N(CC(=O)NCCSCc1cccc(Cl)c1)c1ccccc1F,nt,nt,nt,-8,nt,nt
CCOc1cc(/C=N/NC(N)=O)cc(Br)c1OCC(=O)Nc1ccccc1C,-1,-5,6,nt,-16,0
COc1ccccc1CC(=O)c1ccc(OCc2ccccc2)cc1,nt,nt,nt,-33,nt,nt
CC(C)Cn1c(-c2ccncc2)n[nH]c1=S,-3,3,22,nt,-2,-1
Cc1cccc(C(=O)NC2CCN(S(=O)(=O)c3ccc(F)cc3)CC2)c1,nt,nt,nt,-14,nt,nt
O=C(c1ccc2ccccc2n1)N1CCN(c2ccccc2O)CC1,-1,-3,87*,13,-61,2
COc1cc(C(C#N)N2CCC(c3ccccc3)=N2)ccc1O (stereo unspecified),nt,nt,-69,-12,1,nt
Cc1cc(C)c(NC(=O)Cn2cc3c(n2)CCCC3)c(C)c1,-12,1,-1,nt,69*,0
COc1ccc(Nc2oc(COc3ccc(Cl)cc3)nc2C#N)cc1,0,-5,-5,nt,-32,2
CCCCCCCCCC(=O)N1c2ccccc2NC(=O)C1CC(=O)Nc1ccc(C(=O)O)cc1 (stereo unspecified),nt,nt,14,12,53*,nt
COc1ccc2cc(C(=O)NCc3ccco3)c(=Nc3ccc(C(=O)O)cc3)oc2c1,13,0,11,nt,-24,-1
COCCCn1c(SCc2nnc(-c3ccc(OC)c(OC)c3)o2)nnc1-c1ccncc1,2,9.9*,6,nt,-15,1
COc1ccc(N2C(=O)CC(N3CCN(S(=O)(=O)c4ccc(Cl)cc4)CC3)C2=O)cc1 (stereo unspecified),-4,9.6*,-7,nt,-19,0
O=C(O)CCCN1C(=O)/C(=C\c2ccco2)SC1=S,4,12*,2,-5,-24,0
CCCOC(=O)c1ccc(Oc2c(-c3ccc(OCC)cc3O)n[nH]c2C)cc1,2,-1,0,nt,37,-1
CCOC(=O)c1c(NS(C)(=O)=O)sc2c1CCC(C)C2 (stereo unspecified),-1,0,89*,-27,-6,1
Cc1nc([N+](=O)[O-])cn1Cc1cccc([N+](=O)[O-])c1,6,1,-2,0,-33,-1
O=C(Nc1ccc2c(c1)CCC2)c1ccc(Cl)nc1,-3,-8,-25,nt,25,-1
CC(C)OC(=O)CSc1nnc(-c2cccnc2)n1N,7,-1,6,-13,-13,0
CS/C(=N\S(=O)(=O)c1cccs1)Nc1ccc(F)c(Cl)c1,-9,4,3,59*,-4,0
Cc1cc(C)nc(NC(=O)CCC2CCCC2)c1,-2,9.9*,2,nt,-6,1
CC(C)C[C@H](NC(=O)c1nc[nH]c1C(=O)NCCCCCNC(=O)OC(C)(C)C)C(=O)OC(C)(C)C,-2,-4,-3,-3,51*,0
CCOC(=O)c1cc(-c2ccc(OC)cc2)n(CCC(=O)NC2CCN(Cc3ccccc3)CC2)c1C,0,10*,5,nt,-10,-1
SMILES,PKD1 kinase inh,HMGR II inh,Rad51 HR inh,Pf gametocyte,m-calpain inh,DTT redox prof
O=C(Cn1cc2c(n1)CCCCC2)Nc1c(F)c(F)cc(F)c1F,15,3,-2,nt,-15,-3
COc1cc(OC)c(/C=N/N2CCN(c3ccccc3OC)CC2)c(OC)c1,nt,nt,nt,-8,nt,nt
COc1ccc2[nH]c3c(C)c4ccncc4c(C)c3c2c1,nt,nt,47*,nt,-25,nt
CCOC(=O)N1CCN(c2c(-c3ccc(C(C)C)cc3)c(=O)c2=O)CC1,1,-2,-5,nt,18,0
CCOC(=O)Cn1c(=O)c2c(nc(N3CCCCC3)n2Cc2ccccc2)n(C)c1=O,0,-2,44*,-27,-12,2
CC1CCCCN1Cc1cnc(Cl)s1 (stereo unspecified),-3,-3,-9,-7,59*,1
COc1ccc(NC(=O)COC(=O)CCNS(=O)(=O)c2ccc(Cl)cc2)cc1,nt,nt,43*,18,-10,nt
C=CCNC(=O)c1c(C(F)(F)F)nn(C)c1Cl,-6,9.6*,2,-19,-15,-2
CCN(CC)S(=O)(=O)c1ccc(C)c(NC(=S)NNC(=O)C2CC2)c1,2,-5,7,nt,76*,0
COc1cc2cnc(CCO[C@H]3CCCCO3)cc2cc1OC,nt,nt,nt,-4,nt,nt
Cc1ccc(NCC(=O)N=Nc2c(O)[nH]c3ccc([N+](=O)[O-])cc23)cc1,nt,nt,16,-33,7,nt
Cn1c(N)c(C(=O)COC(=O)C2CCCCC2)c(=O)n(C)c1=O,-9,-5,-3,nt,89*,0
CCc1ccc(CN(C)CC(=O)Nc2ccc3c(c2)CCC3)cc1,-3,-6,3,nt,21,-1
COc1ccc2oc(=Nc3ccc(C(=O)O)cc3)c(C(=O)NCc3ccco3)cc2c1,-6,15*,5,16,14,-2
CC(C)(C)OC(=O)NCCCC[C@H](NC(=O)c1[nH]cnc1C(=O)Nc1ccccc1)C(=O)OC(C)(C)C,nt,nt,-7,nt,26,nt
COc1ccc(C(=O)c2ccccc2)c2c(O)ccc(C(=O)c3ccccc3)c12,-12,3,1,nt,-27,0
CC1(C)CC(N=c2cc(-c3ccccc3)oc3ccc(Cl)cc23)CC(C)(C)N1,-3,-2,53*,-22,-2,0
COc1ccc(/C=N/Nc2nc(Nc3ccccc3)nc(N3CCCC3)n2)cc1,2,11*,-1,nt,-17,0
CNC(=O)CSc1nc2cccnc2n1-c1ccc(F)cc1,nt,nt,nt,4,nt,nt
Cc1cccc(OCCSc2nc3ccccc3n2CC(=O)O)c1,nt,nt,nt,4,nt,nt
Cc1ccc(S[C@@H](CCN2CC[C@H](C(C)(C)C)CCC2=O)c2ccccc2)cc1,nt,nt,nt,-2,nt,nt
CC(=O)Nc1ccc(S(=O)(=O)N2CCN(c3ccc([N+](=O)[O-])cc3)CC2)cc1,nt,nt,nt,0,nt,nt
COC1(OC)N=C(NC(=O)Nc2ccccc2)C2(C#N)C(c3ccccc3)C12C#N (stereo unspecified),9,14*,8,nt,nt,2
O=C(Cn1cc(C(=O)C(F)(F)F)c2cc(Br)ccc21)N1CCOCC1,-3,-5,1,-1,-12,-2
Nc1cc(S(=O)(=O)N2CCCCC2)ccc1Oc1ccccc1,1,2,15,-2,51*,0
Cc1ccc(NC(=O)CCc2ccc(S(=O)(=O)N3CCOCC3)cc2)c(C)c1,-3,15*,-9,2,-16,0

# Compound activity (PubChem)
